A selection: hits, their analogues and other compounds. The true share with any hit is near 1.8%.
Casp6 inh = caspase-6 (human) enzyme inhibition; inhibition, % at 12.5 µM; purified caspase-6, Z-VEID-R110 cleavage fluorescence; P55212; hit rate 0.53% among 350,000; AID 686996;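 active means mean inhibition across replicates at least about 35%, with every replicate also reaching that limit, limit read from the data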
LEDGF integ inh = blocks HIV-1 LEDGF/p75-dependent DNA integration; TR-FRET IN-LEDGF/p75 DNA integration, Eu/Cy5; inhibition, % at 3.7 µM; hit rate 0.64% among 370,000;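 active means inhibition above the screen-wide mean plus 3 SD, cut at about 13% in these data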;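 further: signal is the Cy5 over europium emission ratio at 671 and 618 nm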
MBD2 inh = MBD2-methylated oligo binding inhibition; Q9UBB5; hit rate 0.31% among 370,000; TR-FRET, MBD2 binding to methylated oligonucleotide; AID 686964; inhibition, % at 4.4 µM; in the data active means inhibition above about 13%
Target sequence (Q9UBB5 whole entry, looked up): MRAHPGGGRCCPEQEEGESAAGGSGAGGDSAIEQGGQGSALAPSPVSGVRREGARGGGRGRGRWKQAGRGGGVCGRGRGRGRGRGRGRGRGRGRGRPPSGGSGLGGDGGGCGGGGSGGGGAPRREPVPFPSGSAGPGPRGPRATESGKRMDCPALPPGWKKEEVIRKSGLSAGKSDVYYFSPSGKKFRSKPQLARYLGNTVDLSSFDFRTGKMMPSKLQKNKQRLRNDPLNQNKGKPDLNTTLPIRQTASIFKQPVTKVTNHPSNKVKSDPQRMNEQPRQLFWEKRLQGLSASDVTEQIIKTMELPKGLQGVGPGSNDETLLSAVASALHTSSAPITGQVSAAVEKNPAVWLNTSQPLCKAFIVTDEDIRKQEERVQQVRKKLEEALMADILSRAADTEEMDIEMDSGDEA
UHRF1 binding = UHRF1 methyl-DNA binding inhibition. UHRF1 binding to methylated oligo, TR-FRET. inhibition, % at 4.4 µM. hit rate 0.75% among 370,000. AID 687016; in the data active means inhibition above about 21%;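 further: UHRF1 SRA domain binding a hemimethylated CpG hairpin DNA probe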
NSD2 HMT inh = blocks human histone methyltransferase NSD2. hit rate 0.54% among 310,000. inhibition, % at 12.5 µM. NSD2 peptide methylation, AlphaScreen, 120 min. O96028; in the data active means inhibition above about 50%
TDP2 inh = blocks human TDP2 phosphodiesterase activity. recombinant TDP2, T5PNP hydrolysis, p-nitrophenol absorbance 415 nm. inhibition, % at 12.8 µM. hit rate 0.34% among 370,000;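 active means inhibition above the mean of all tested compounds plus 3 SD, set per campaign, cut at about 25% in these data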
Target sequence (O95551 whole entry, looked up): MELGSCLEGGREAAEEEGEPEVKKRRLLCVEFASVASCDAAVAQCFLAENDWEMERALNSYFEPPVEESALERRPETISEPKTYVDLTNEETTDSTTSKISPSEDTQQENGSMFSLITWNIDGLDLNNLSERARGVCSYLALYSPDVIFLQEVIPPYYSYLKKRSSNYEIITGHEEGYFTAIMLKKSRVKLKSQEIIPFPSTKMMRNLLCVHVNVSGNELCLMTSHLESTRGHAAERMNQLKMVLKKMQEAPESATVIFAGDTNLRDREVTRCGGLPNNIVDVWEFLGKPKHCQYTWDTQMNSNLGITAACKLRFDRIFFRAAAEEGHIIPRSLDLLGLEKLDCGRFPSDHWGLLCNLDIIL
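System – recombinant human TDP2 · Quantity – TDP2 enzyme at 120 nM final · Doses – single concentration, 12.8 µM nominal, with 1% DMSO · Incubation – 2 h at 37 °C · Measured by – epi absorbance of p-nitrophenol freed from T5PNP by hydrolysis · Read-out – % inhibition relative to enzyme-containing and enzyme-free wells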
TDP2 confirm = confirmation of human TDP2 inhibitors. shares compounds with TDP2 inh. AID 743263. recombinant human TDP2, absorbance read-out. inhibition, % at 12.8 µM. hit rate 22% among 1,100; in the data active means inhibition above about 25%
Large screens that a line does not name were inactive (follow-up assays come after a bar, where shown).

C[C@H](CO)N1C[C@H](C)[C@@H](CN(C)C(=O)Nc2ccc3c(c2)OCO3)OCCCC[C@H](C)Oc2ccc(NC(=O)CCC(F)(F)F)cc2C1=O	none (no result: LEDGF integ inh, MBD2 inh, UHRF1 binding, NSD2 HMT inh, TDP2 inh)
CNC[C@@H]1Oc2ncc(-c3ccccc3C)cc2C(=O)N([C@H](C)CO)C[C@H]1C	none (no result: LEDGF integ inh, MBD2 inh, UHRF1 binding, NSD2 HMT inh, TDP2 inh)
Cc1nc2ccc(C(=O)OCc3nnc(-c4ccccc4)o3)cc2nc1C	TDP2 inh 25 | TDP2 confirm inactive
CC(=O)N1c2ccc(S(=O)(=O)NCC3CCC(C(=O)N4CCC(C)CC4)CC3)cc2CC1C (stereo not drawn)	TDP2 inh 28 | TDP2 confirm inactive
COc1cccc(C(C[N+](=O)[O-])c2c(C)[nH]n(-c3ccccc3)c2=O)c1 (stereo not drawn)	TDP2 inh 28 | TDP2 confirm inactive
COc1ccc(-n2cc(CNCCN3CCOC3=O)c(-c3ccccc3Cl)n2)cc1	none
CC(=O)NC1C(=O)N(CCN2CCOCC2)c2ccc(F)cc21 (stereo not drawn)	Casp6 inh 52, TDP2 inh 32 | TDP2 confirm 31
COc1ccccc1CN1CCN(Cc2ccco2)CC1	TDP2 inh 28 | TDP2 confirm inactive
COC(=O)CCC(=O)OC1(C)C(=O)C=C2C=C(C3CC3)N(CC3CC3)C=C2C1=O (stereo not drawn)	TDP2 inh 28 (no result: NSD2 HMT inh) | TDP2 confirm inactive
CCCC(=O)NC1=C(Cl)C(=O)c2ccccc2C1=O	TDP2 inh 26 | TDP2 confirm 53
O=C(N[C@@H]1CC[C@H](CCn2cc(C3CCCCC3)nn2)O[C@H]1CO)c1cccnc1	none (no result: LEDGF integ inh, MBD2 inh, UHRF1 binding, NSD2 HMT inh, TDP2 inh)
COc1ccc(CN(C)C[C@@H]2Oc3ccc(NC(=O)C4CC4)cc3CC(=O)N([C@@H](C)CO)C[C@H]2C)cc1	none (no result: LEDGF integ inh, MBD2 inh, UHRF1 binding, NSD2 HMT inh, TDP2 inh)
Cc1c(C(c2cc(O)ccc2Cl)c2c(C)n(C)n(-c3ccccc3)c2=O)c(=O)n(-c2ccccc2)n1C	TDP2 inh 29 | TDP2 confirm inactive
Cc1ccc(S(=O)(=O)N(CC(=O)Nc2ccccc2C(=O)O)c2ccccc2C)cc1	none
Cc1cccc(S(=O)(=O)N2C[C@@H](O)COC[C@@H]3O[C@H](CC(=O)N4CCN(C)CC4)CC[C@H]32)c1	none (no result: LEDGF integ inh, MBD2 inh, UHRF1 binding, NSD2 HMT inh, TDP2 inh)
C[C@@H]1CN([C@@H](C)CO)C(=O)c2cccc(NC(=O)C3CC3)c2O[C@@H]1CN(C)C(=O)NC1CCCCC1	none (no result: LEDGF integ inh, MBD2 inh, UHRF1 binding, NSD2 HMT inh, TDP2 inh)
COC(=O)CCC(=O)OC1(C)C(=O)C=C2C=C(C3CC3)N(Cc3ccccc3)C=C2C1=O (stereo not drawn)	TDP2 inh 26 (no result: Casp6 inh, NSD2 HMT inh) | TDP2 confirm inactive
CC(=O)N1CC2(C1)[C@H](c1ccc(-c3cccc(F)c3)cc1)[C@H](CO)N2CC1CCCC1	none (no result: LEDGF integ inh, MBD2 inh, UHRF1 binding, NSD2 HMT inh, TDP2 inh)
COC(=O)CCC(=O)OC1(C)C(=O)C=C2C=C(C3CC3)N(C3CCCCC3)C=C2C1=O (stereo not drawn)	TDP2 inh 29 (no result: NSD2 HMT inh) | TDP2 confirm inactive
Cc1ccc(-n2c3nc(=O)[nH]c(=O)c-3cc3cc([N+](=O)[O-])ccc32)cc1	TDP2 inh 46 (no result: Casp6 inh) | TDP2 confirm 41
CC(=O)Nc1ccc(S(=O)(=O)N2CCC(NC(=O)C(Cc3cccc(F)c3)NC(C)=O)CC2)cc1 (stereo not drawn)	TDP2 inh 28 | TDP2 confirm inactive
CCCN1C[C@@H](C)[C@H](OC)CN(C)C(=O)c2cc(NC(=O)Nc3c(C)noc3C)ccc2OC[C@H]1C	none (no result: LEDGF integ inh, MBD2 inh, UHRF1 binding, NSD2 HMT inh, TDP2 inh)
C[C@@H]1CN([C@@H](C)CO)C(=O)c2cc(NC(=O)c3ccncc3)ccc2O[C@@H](C)CCCCO[C@@H]1CN(C)C(=O)NC1CCCCC1	none (no result: LEDGF integ inh, MBD2 inh, UHRF1 binding, NSD2 HMT inh, TDP2 inh)
C[C@@H]1CN([C@@H](C)CO)C(=O)c2cc(C#CC3CC3)cnc2O[C@@H]1CN(C)C(=O)c1ccccc1	none (no result: LEDGF integ inh, MBD2 inh, UHRF1 binding, NSD2 HMT inh, TDP2 inh)
CC1CCN(C(=O)Cn2c(SCC(=O)Nc3nccs3)nc3ccccc32)CC1	TDP2 inh 30 (no result: Casp6 inh) | TDP2 confirm inactive
COc1cc(C2C(C#N)=C(N)Oc3n[nH]c(-c4cccnc4)c32)cc(Br)c1O (stereo not drawn)	TDP2 inh 31 (no result: NSD2 HMT inh) | TDP2 confirm inactive
COc1ccc(S(=O)(=O)N(C)C[C@@H]2OCCCC[C@@H](C)Oc3ccc(NS(C)(=O)=O)cc3C(=O)N([C@@H](C)CO)C[C@@H]2C)cc1	none (no result: LEDGF integ inh, MBD2 inh, UHRF1 binding, NSD2 HMT inh, TDP2 inh)
Oc1ccc(NC(=S)N=Nc2c(O)[nH]c3ccc(Br)cc23)cc1	none (no result: NSD2 HMT inh)
COc1ccc(CN2CCN(Cc3ccco3)CC2)c(OC)c1	TDP2 inh 27 | TDP2 confirm inactive
C[C@H](CO)N1C[C@H](C)[C@@H](CN(C)Cc2ccc(Oc3ccccc3)cc2)Oc2ccc(NS(=O)(=O)c3ccc(Cl)cc3)cc2CC1=O	none (no result: LEDGF integ inh, MBD2 inh, UHRF1 binding, NSD2 HMT inh, TDP2 inh)
CCCc1cn([C@H]2C[C@@H]3O[C@@H](CO)CC[C@@H]3O[C@@H]2CCc2ccc(-c3ccc(OC)cc3)cc2)nn1	none (no result: LEDGF integ inh, MBD2 inh, UHRF1 binding, NSD2 HMT inh, TDP2 inh)
CCN(CC)S(=O)(=O)c1ccc2oc(SCC(=O)Nc3cc(C)on3)nc2c1	TDP2 inh 41 | TDP2 confirm inactive
Cc1cc(=O)n(CCCc2ccccc2)[nH]1	TDP2 inh 37 (no result: Casp6 inh, NSD2 HMT inh) | TDP2 confirm inactive
CC(=O)c1ccc(NC2=C(N3CCOCC3)C(=O)c3ccccc3C2=O)cc1	TDP2 inh 54 (no result: Casp6 inh, NSD2 HMT inh) | TDP2 confirm 38
CCOc1ccc2[nH]c3nc(SCC(=O)OC(C)C)nnc3c2c1	TDP2 inh 25 | TDP2 confirm inactive
C[C@@H]1CN([C@H](C)CO)S(=O)(=O)c2ccc(C#Cc3cccnc3)cc2O[C@H]1CN(C)C(=O)Nc1ccc2c(c1)OCO2	none (no result: LEDGF integ inh, MBD2 inh, UHRF1 binding, NSD2 HMT inh, TDP2 inh)
CCCC1=[N+](CC(=O)c2ccc(Br)cc2)CCn2cccc21	TDP2 inh 30 | TDP2 confirm inactive
O=C(N[C@@H](Cc1ccccc1)c1nc2ccccc2[nH]1)c1ccc([N+](=O)[O-])cc1	TDP2 inh 25 (no result: NSD2 HMT inh) | TDP2 confirm inactive
C[C@H]1CN([C@@H](C)CO)C(=O)c2cc(C3=CCCCC3)cnc2O[C@@H]1CN(C)C(=O)c1ccccc1	none (no result: LEDGF integ inh, MBD2 inh, UHRF1 binding, NSD2 HMT inh, TDP2 inh)
Cc1ccc(NC2=C(N3CCOCC3)C(=O)c3ccccc3C2=O)cc1	LEDGF integ inh 30, NSD2 HMT inh 101, TDP2 inh 60 (no result: Casp6 inh) | TDP2 confirm 51
CCCNC(=O)c1ccc(CN2CCc3ccccc3C2)cc1	none (no result: Casp6 inh)
CN(C)c1cccc(C(=O)OCC(=O)NC2CCCC2)c1	TDP2 inh 26 | TDP2 confirm inactive
COc1cc(/C=C/C(=O)OCC(=O)Nc2cc(C)on2)ccc1OCC#N	TDP2 inh 26 | TDP2 confirm inactive
Cc1ccccc1NC(=O)c1ccccc1NC(=O)c1cccs1	TDP2 inh 27 | TDP2 confirm inactive
CCOc1cccc(NC(=O)CSc2sc3c(O)cc(=O)[nH]c3c2C#N)c1	none (no result: NSD2 HMT inh)
S=C(NC1CCCCC1)N1CCN(Cc2ccccc2Cl)CC1	none
N#Cc1cccc(NC(=O)CSc2sc3c(O)cc(=O)[nH]c3c2C#N)c1	none (no result: NSD2 HMT inh)
COc1ccc(OC)c(NC(=O)C2COc3ccccc3O2)c1 (stereo not drawn)	none (no result: Casp6 inh)
CC(C)C1Cc2[nH]c(=O)c(C(=O)O)cc2CO1 (stereo not drawn)	TDP2 inh 29 (no result: Casp6 inh) | TDP2 confirm inactive
O=C(O)c1ccc(NC(=O)c2cn(-c3ccccc3)nc2-c2ccccc2)cc1	none

Bioassay records (PubChem)
